An excerpt weighted towards active compounds, which were near 3.7% of everything screened.
KCNK3 inh – human KCNK3 channel inhibition, primary screen; O14649; CHO-KCNK3 thallium flux, FluxOR fluorescence; active compounds read low; B-score at 10 µM; 0.84% of 340,000 active;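 active = B-score under library mean minus 4 SD, starting fluorescence ratio at most library mean plus 5 SD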;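 note: more negative B-score means stronger inhibition of thallium flux through KCNK3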
KCNK9 inh – human KCNK9 channel inhibition; Q9NPC2; HEK293 KCNK9, FluxOR thallium flux fluorescence; active compounds read low; B-score at 10 µM; 1.2% of 310,000 active;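 active = ratio B-score over 3 SD below the library mean, with starting fluorescence within 5 SD of its mean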;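 note: negative B-score means less thallium flux so channel inhibition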
hERG rescue – shields human hERG channel from block by proarrhythmic agents | activation (rescue from dofetilide block), less the hit threshold, % at 10 µM | AID 1511 | CHO-hERG, FluxOR thallium flux, dofetilide IC70 present | 0.51% of 310,000 active;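 active = activation above the mean of controls blocked by dofetilide plus 5 SD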;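 note: thallium influx through hERG after potassium depolarization seen as dye fluorescence rise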
KCNQ1 inh – inhibitors of human KCNQ1 potassium channel; P51787; CHO-K1 KCNQ1, FluxOR thallium flux fluorescence; active compounds read high; B-score at 10 µM; AID 2642; 1.3% of 310,000 active;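 active = compounds whose thallium flux B-score, printed positive for inhibition, exceeds three library SD while starting fluorescence stays within three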;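 note: channel opened by potassium depolarization with thallium stimulus after 20 min compound exposure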
Target sequence (P51787 whole entry, looked up): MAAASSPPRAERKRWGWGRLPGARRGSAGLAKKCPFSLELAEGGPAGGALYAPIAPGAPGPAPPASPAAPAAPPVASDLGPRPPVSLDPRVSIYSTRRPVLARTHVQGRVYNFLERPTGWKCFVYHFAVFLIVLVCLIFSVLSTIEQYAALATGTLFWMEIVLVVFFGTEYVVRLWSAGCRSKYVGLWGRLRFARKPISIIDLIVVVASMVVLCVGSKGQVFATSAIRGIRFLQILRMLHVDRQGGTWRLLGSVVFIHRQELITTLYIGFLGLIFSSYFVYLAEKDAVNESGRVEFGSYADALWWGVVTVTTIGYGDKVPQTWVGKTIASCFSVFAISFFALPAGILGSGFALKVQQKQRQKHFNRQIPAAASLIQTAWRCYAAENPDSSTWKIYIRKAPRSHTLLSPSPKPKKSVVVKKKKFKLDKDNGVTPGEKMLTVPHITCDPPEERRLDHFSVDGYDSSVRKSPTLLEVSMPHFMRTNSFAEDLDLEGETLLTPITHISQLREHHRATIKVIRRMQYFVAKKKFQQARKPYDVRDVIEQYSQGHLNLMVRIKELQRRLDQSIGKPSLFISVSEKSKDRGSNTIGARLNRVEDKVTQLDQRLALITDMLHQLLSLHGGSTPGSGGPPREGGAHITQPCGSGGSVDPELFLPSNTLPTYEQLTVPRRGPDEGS
Kir21 block – inhibitors of mouse Kir2.1 inward-rectifier potassium channel. B-score at 10 µM. AID 1672. P35561. HEK293-Kir2.1, FluxOR thallium flux fluorescence; active compounds read low. 0.85% of 310,000 active;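 active = fluorescence ratio B-score at or below minus 3 SD of library scores, with starting-brightness B-score within 2 SD, cut at about -4.2 in these data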;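 note: channel flux triggered by added potassium and thallium sulfate stimulus; B-score of peak minus minimum fluorescence over baseline after thallium stimulus; more negative B-score means stronger Kir2.1 block with less thallium influx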
KCNQ1 pot – human KCNQ1 channel potentiation or activation; CHO-K1 KCNQ1, thallium flux FluxOR fluorescence; active compounds read high; B-score at 10 µM; 0.35% of 310,000 active;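 active = fluorescence ratio B-score, a plate-corrected score, at least three library SD, with initial intensity B-score within 5 SD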
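Doses: Single concentration per compound, DMSO matched to controls | Test system: KCNQ1-transfected CHO-K1 cells | Timing: 90 min dye loading and 20 min compound exposure, both at room temperature | Measured by: Kinetic FluxOR thallium fluorescence, 10-s 1-Hz baseline, 110-s post-stimulus read | Medium: Assay buffer with matched DMSO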
KCNK9 inh conf – confirmation of human KCNK9 potassium channel inhibitors; shares compounds with KCNK9 inh; HEK293 KCNK9 cells, FluxOR thallium flux fluorescence; inhibition, % at 10 µM; 43% of 4,900 active;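 active = thallium signal inhibited by more than 5 SD of the compound-free buffer control wells, on both duplicate plates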;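 note: 0% = assay buffer control wells without compound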
Kir21 sel – selectivity of KCNK9 modulators against mouse Kir2.1; shares compounds with KCNK9 inh; Kir2.1 cells, FluxOR thallium flux fluorescence; inhibition, % at 10 µM; 4% of 4,900 active; AID 492993;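 active = thallium signal drop more than 5 SD beyond the mean of the no-compound control wells, seen in both duplicate plates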;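 note: signal is fluorescence rise after thallium addition divided by baseline fluorescence; plate controls were assay buffer only for no effect and full block by chlorpromazine control for full effect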
HEK293 Tl ctr – second check of KCNK9 modulator effects in non-induced HEK293 cells; shares compounds with KCNK9 inh; FluxOR thallium flux; inhibition, % at 10 µM; 40% of 4,900 active; AID 492997;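 active = thallium signal drop beyond 5 SD of the untreated control mean, on both duplicate plates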;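 note: plate controls were buffer only IC0 wells for no effect and SID17386958 at its maximal inhibitory level for full effect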
The depositor's hits bear a star; i = inactive; / = not tested or not shown.

SMILES	KCNK3 inh	KCNK9 inh	hERG rescue	KCNQ1 inh	Kir21 block	KCNQ1 pot	KCNK9 inh conf	Kir21 sel	HEK293 Tl ctr
S=C(NCCc1ccccc1)NC1CCCCCC1	i	i	-14.2	i	0.69	i	/	/	/
Cc1ccc(CC(=O)Nc2nnc(-c3ccc(F)cc3)o2)c(C)c1	i	i	-8.7	i	-0.14	i	/	/	/
COC(=O)C(Cc1ccc(O)cc1)N1Cc2ccccc2C1=O (stereo not drawn)	i	i	-4.5	i	-0.5	i	/	/	/
CCCCNC(=O)c1c(CSc2ccc(Cl)cc2)noc1C(=O)NCc1ccccc1	i	i	-12.5	i	1.29	i	i	i	i
c1ccc(Cn2nnc(CNc3ccccc3)c2-c2c(CNc3ccccc3)nnn2Cc2ccccc2)cc1	i	-17.2*	-7.0	i	0.98	i	63.5%*	i	36.5%*
S=C(NCCc1ccccc1)N1CCN(Cc2ccc(Cl)c(Cl)c2)CC1	i	i	-5.3	i	0.33	i	i	i	25.0%*
CC1Cc2ccccc2N1C(=O)c1cc2sccc2n1Cc1ccc(F)cc1 (stereo not drawn)	i	-9.82*	-10.6	8*	0.68	i	37.0%*	i	23.0%*
Cc1cccc(C(=O)O/N=C/c2c(Cl)n(C)c3ccccc23)c1	i	-12.1*	-7.5	i	1.84	i	48.0%*	i	34.5%*
COc1ccc(OC)c(C=Nc2ccccc2-c2nc3ccccc3[nH]2)c1	i	-8.37*	-13.6	i	-0.34	i	39.0%*	i	28.0%*
C=CCn1c(C)c(C(C)=O)c(N2CCN(C(c3ccccc3)c3ccccc3)CC2)nc1=S	i	-8.15*	-23.9	i	3.64	i	37.0%*	i	i
CC1CCN(C(=S)c2cn(Cc3ccc(F)cc3)c3ccccc23)CC1	i	-11*	-4.8	i	0.07	i	44.0%*	i	38.0%*
CCOC(=O)c1c(-c2cccs2)csc1NC(=O)COC(=O)c1c(C)noc1C	-8.9*	i	-17.0	i	0.24	i	i	i	i
CCOC(=O)N1CCc2c(sc3c2c(=O)n(Cc2ccccc2)c(=O)n3Cc2cccc(C)c2)C1	i	i	-6.2	i	-0.4	i	i	i	i
Cc1csc(=O)n1CCC(=O)OCC(=O)c1c(N)n(CC(C)C)c(=O)n(C)c1=O	i	i	-20.8	i	2.01	i	/	/	/
Cc1cc(C)nc(SCC(=O)NN=Cc2ccc(C)o2)n1	i	/	/	/	/	/	/	/	/
O=C(CSc1ncc(C(F)(F)F)cc1Cl)N1CCN(S(=O)(=O)c2ccccc2)CC1	i	i	-9.6	i	-0.35	i	/	/	/
Cc1ccc(-c2nnc(CSc3nnc(COc4ccccc4)n3-c3ccccc3)o2)cc1	i	i	-16.4	i	-2.22	i	/	/	/
O=C(CN1CCCc2ccccc21)N/N=C/c1ccccc1	i	i	-6.7	i	-1.37	i	/	/	/
CCC(C)n1c(SCC(=O)Nc2ccccc2C(F)(F)F)nc2ccsc2c1=O (stereo not drawn)	i	-8.94*	-9.6	i	-0.28	i	26.0%*	i	26.5%*
COc1ccc(S(=O)(=O)Nc2cccc(S(=O)(=O)N3CCCCCC3)c2)cc1	i	-8.17*	-14.9	i	-1.97	i	41.5%*	i	28.0%*
CCN(CC)S(=O)(=O)c1ccc(N2CCOCC2)c(NC(=O)c2ccc3ccccc3c2)c1	i	-9.89*	-3.3	i	0.02	i	i	i	27.5%*
CCC(C(=O)Nc1nc(C)c(C(=O)OC)s1)c1ccccc1 (stereo not drawn)	i	-9.38*	-13.2	i	-1.44	i	30.0%*	i	26.0%*
Cc1nn(-c2cc(N3CCCCCC3)ccc2[N+](=O)[O-])c(=O)c2ccccc12	i	i	-5.4	i	1.51	i	/	/	/
O=S(=O)(c1cccc(F)c1)N1CCN(c2ncnc3scc(-c4ccc(F)cc4)c23)CC1	i	i	-14.9	i	1.57	i	/	/	/
C[C@]12c3[nH]c4ccccc4c3CCN1C(=O)C(CC(=O)NCCN1CCOCC1)C[C@@H]2C(=O)N1CCCCC1 (stereo partly drawn)	i	/	/	/	/	/	/	/	/
SMILES	KCNK3 inh	KCNK9 inh	hERG rescue	KCNQ1 inh	Kir21 block	KCNQ1 pot	KCNK9 inh conf	Kir21 sel	HEK293 Tl ctr
O=C(CSc1ncnc2sc3c(c12)CCC3)N1CCOCC1	i	i	-4.6	i	-0.82	i	/	/	/
Cc1ccc(N=Cc2cc(Br)cc(Cl)c2O)cc1	i	i	-4.9	i	1.67	i	/	/	/
CC(/C=N/Nc1nc(N2CCCCC2)nc(N2CCCCC2)n1)=C\c1ccccc1	i	-12.2*	-6.7	i	-0.02	i	55.0%*	i	27.0%*
CC(C)(C)c1ccc(C(=O)N2CCC(C(=O)NC3CCCCCC3)CC2)cc1	i	i	-11.3	i	0.01	i	/	/	/
Cc1nc(-c2cccc(S(=O)(=O)N3CCCCCC3)c2)cs1	i	i	-5.8	i	-1.68	i	i	i	i
O=C(NC1CCN(C(=O)c2cccs2)CC1)c1ccccc1	i	i	-5.2	i	0.14	i	/	/	/
CCN(C(=O)COC(=O)CCS(=O)(=O)c1ccc(C)cc1)C1CCS(=O)(=O)C1 (stereo not drawn)	i	i	-8.8	i	0.71	i	/	/	/
S=C(Nc1ccc2nsnc2c1)NC1CCCCC1	i	i	-12.7	i	-0.61	i	/	/	/
Cn1c(C(=O)N2CCCC(C(=O)NCCCSC3CCCCC3)C2)cc2sccc21 (stereo not drawn)	i	i	-4.3	i	0.32	i	i	i	i
Cc1ccccc1C(=O)NC1CCN(CC(=O)Nc2ccccc2Cl)CC1	i	i	-5.9	i	0.54	i	/	/	/
Cc1cccc(S(=O)(=O)Nc2ccc(-n3c(C)nc4ccccc4c3=O)cc2)c1	i	i	-16.5	i	-1.25	i	/	/	/

Assay outcomes: PubChem BioAssay, Johns Hopkins Ion Channel Center
